Data as given in ChEMBL document CHEMBL1147969, “Synthesis of some novel heterocyclic compounds derived from diflunisal hydrazide as potential anti-infective and anti-inflammatory agents” (2007).
Converted amounts (≈) assume the structure as drawn. The source made the active and inactive calls.

Assays:
Proteus vulgaris [1] = test: Antimicrobial activity against Proteus vulgaris KUKEM1329 by disk diffusion method at 300 ug/disc; assay type: functional
How it was run: (§1)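 For broth microdilution, inocula came from 12 h broth cultures adjusted to 0.5 McFarland. Test agents in 10% DMSO were serially diluted twofold (7.8–500) in nutrient broth. Wells were shaken 20 s at 300 rpm and incubated 24 h. Clear wells were plated on nutrient agar to check growth. MIC was the lowest concentration inhibiting growth. Each compound was screened twice per organism.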

Enterococcus faecalis = test: Antimicrobial activity against Enterococcus faecalis ATCC […] by microwell dilution method; assay type: functional; how it was run: as §1
Mus musculus [2] = test: Antiinflammatory activity against BALB/c mouse assessed as inhibition of carrageenan-induced paw edema at 50 mg/kg, po after 4 hrs; assay type: functional
How it was run: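 Mice were fasted on the last day (water only) and dosed by gavage at 50 mg/kg, suspended in 0.5% methyl cellulose; controls got vehicle, six mice per group. After 60 min, 0.5 mg/mL carrageenan in saline was injected subplantar into the right hind paw, with saline in the left. The right–left thickness difference was read by microcaliper at 4 h. % inhibition = (n−n0)/n×100 versus control.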

Mus musculus [3] = test: Antinociceptive activity against mouse assessed as paw withdrawal latency at 50 mg/kg, po after 60 mins by hot plate test; assay type: functional
How it was run: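 Hot plate was set at 55 °C. Latency to jumping or hind-paw licking was recorded before and 60 min after oral dosing at 50 mg/kg, or vehicle, with a 30 s cutoff. Groups had at least eight mice each. Testing was done between 2:00 and 4:00 pm.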

Trichophyton benhamiae [4] = test: Antifungal activity against Trichophyton mentagrophytes at 300 ug/disc after 72 hrs by disk diffusion method; assay type: functional, Arthroderma benhamiae
How it was run: (§2)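 Disc diffusion was run on potato dextrose agar seeded with 10^4 spore/mL. 6 mm discs each carried 300 per disc of test agent. DMSO-impregnated discs served as negative controls. Plates were incubated 72 h, at 27 °C for plant-associated isolates or 37 °C for clinical isolates. The read-out was inhibition zone diameter in mm. Each assay was repeated twice.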

Trichophyton benhamiae [5] = test: Antifungal activity against Trichophyton mentagrophytes after 72 hrs by agar dilution method; assay type: functional, Arthroderma benhamiae
How it was run: (§3)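 Fungal isolates were screened on agar dilution plates. Test agents in 10% DMSO were mixed into potato dextrose agar containing 0.5% v/v Tween 20, over a range of 7.8–500. Plates were spot-inoculated with 10^4 spore/mL and held 72 h, at 27 °C for plant isolates or 37 °C for clinical isolates. MIC was the lowest concentration with no growth. Each test was repeated at least twice.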

Proteus vulgaris [6] = test: Antimicrobial activity against Proteus vulgaris A161 […]; assay type: functional; how it was run: as §1
Streptococcus pyogenes [7] = test: Antimicrobial activity against Streptococcus pyogenes ATCC 176 by microwell dilution method; assay type: functional; how it was run: as §1
Streptococcus pyogenes [8] = test: Antimicrobial activity against Streptococcus pyogenes KUKEM676 by disk diffusion method at 300 ug/disc; assay type: functional
How it was run: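 Mueller-Hinton agar was spread with 10^8 CFU/mL bacteria. 6 mm discs held 300 per disc of test agent, with DMSO discs as negative controls. Plates were incubated 24 h, at 37 °C for clinical strains or 27 °C for plant-associated strains. Zone of inhibition diameter in mm was measured. Each assay was repeated twice.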

Escherichia coli = test: Antimicrobial activity against Escherichia coli A1 by microwell dilution method; assay type: functional; how it was run: as §1
Streptococcus pyogenes [9] = test: Antimicrobial activity against Streptococcus pyogenes KUKEM676 by microwell dilution method; assay type: functional; how it was run: as §1
Aspergillus versicolor [10] = test: Antifungal activity against Aspergillus variecolor after 72 hrs by agar dilution method; assay type: functional; how it was run: as §3
Aspergillus flavus [11] = test: Antifungal activity against Aspergillus flavus after 72 hrs by agar dilution method; assay type: functional; how it was run: as §3
Aspergillus flavus [12] = test: Antifungal activity against Aspergillus flavus at 300 ug/disc after 72 hrs by disk diffusion method; assay type: functional; how it was run: as §2
Aspergillus versicolor [13] = test: Antifungal activity against Aspergillus variecolor at 300 ug/disc after 72 hrs by disk diffusion method; assay type: functional; how it was run: as §2
Proteus vulgaris [14] = test: Antimicrobial activity against Proteus vulgaris A161 by disk diffusion method at 10 ug/disc; assay type: functional; settings: read-out: IZ
Proteus vulgaris [15] = test: Antimicrobial activity against Proteus vulgaris KUKEM1329 by disk diffusion method at 10 ug/disc; assay type: functional; settings: read-out: IZ
Streptococcus pyogenes [16] = test: Antimicrobial activity against Streptococcus pyogenes ATCC 176 by disk diffusion method at 10 ug/disc; assay type: functional; settings: read-out: IZ
Streptococcus pyogenes [17] = test: Antimicrobial activity against Streptococcus pyogenes KUKEM676 by disk diffusion method at 10 ug/disc; assay type: functional; settings: read-out: IZ
Human alphaherpesvirus 1 [18] = test: Antiviral activity against TK positive HSV1 KOS-induced cytopathogenicity at 16 ug/mL; assay type: functional, organism-based
Sindbis virus [19] = test: Antiviral activity against Sindbis virus-induced cytopathogenicity at 9.6 ug/mL; assay type: functional, organism-based
Human alphaherpesvirus 1 [20] = test: Antiviral activity against acyclovir resistant TK positive HSV1 KOS-induced cytopathogenicity at 16 ug/mL; assay type: functional, organism-based
Coxsackievirus B4 = test: Antiviral activity against Coxsackie virus B4-induced cytopathogenicity at 16 ug/mL; assay type: functional, organism-based
Sindbis virus [21] = test: Antiviral activity against Sindbis virus-induced cytopathogenicity at 16 ug/mL; assay type: functional, organism-based
Punta Toro virus = test: Antiviral activity against Punta Toro virus-induced cytopathogenicity at 16 ug/mL; assay type: functional, organism-based
Human alphaherpesvirus 2 = test: Antiviral activity against HSV2-induced cytopathogenicity at 16 ug/mL; assay type: functional, organism-based
Trichophyton rubrum [22] = test: Antifungal activity against Trichophyton rubrum at 300 ug/disc after 72 hrs by disk diffusion method; assay type: functional; how it was run: as §2
Trichophyton rubrum [23] = test: Antifungal activity against Trichophyton rubrum after 72 hrs by agar dilution method; assay type: functional; how it was run: as §3

C=CCn1c(-c2cc(-c3ccc(F)cc3F)ccc2O)n[nH]c1=S
inhibition zone (IZ) (Proteus vulgaris [1]): 9 mm
inhibition zone (IZ) (Enterococcus faecalis): 10 mm
inhibition in vivo at 50 mg/kg (Mus musculus [2]): 73%
Paw withdrawal latency (Mus musculus [3]): 16.8 s
MIC (Trichophyton benhamiae [4]): 31.2 µg/mL (≈ 90.5 µM)
inhibition zone (IZ) (Trichophyton benhamiae [5]): 14 mm
inhibition zone (IZ) (Proteus vulgaris [6]): 10 mm
inhibition zone (IZ) (Streptococcus pyogenes [7]): 12 mm
MIC (Streptococcus pyogenes [8]): 62.2 µg/mL (≈ 180 µM)
inhibition zone (IZ) (Escherichia coli): 12 mm
inhibition zone (IZ) (Streptococcus pyogenes [9]): 14 mm
inhibition zone (IZ) (Aspergillus versicolor [10]): 10 mm
inhibition zone (IZ) (Aspergillus flavus [11]): 14 mm
MIC (Aspergillus flavus [12]): 31.2 µg/mL (≈ 90.5 µM)
MIC (Aspergillus versicolor [13]): 62.5 µg/mL (≈ 181 µM)

Cc1ccc(Nc2nnc(-c3cc(-c4ccc(F)cc4F)ccc3O)s2)cc1
inhibition in vivo at 50 mg/kg (Mus musculus [2]): 43.5%
Paw withdrawal latency (Mus musculus [3]): 14.5 s

CC1COc2c(N3CCN(C)CC3)c(F)cc3c(=O)c(C(=O)O)cn1c23 (configuration not stated) [OFLOXACIN]
zone of inhibition at 10 µg/disc (Proteus vulgaris [14]): 12 mm
zone of inhibition at 10 µg/disc (Proteus vulgaris [15]): 13 mm
zone of inhibition at 10 µg/disc (Streptococcus pyogenes [16]): 10 mm
zone of inhibition at 10 µg/disc (Streptococcus pyogenes [17]): 13 mm

COc1ccc(-n2c(-c3cc(-c4ccc(F)cc4F)ccc3O)n[nH]c2=S)cc1
inhibition zone (IZ) (Proteus vulgaris [1]): 10 mm
inhibition zone (IZ) (Enterococcus faecalis): 12 mm
inhibition in vivo at 50 mg/kg (Mus musculus [2]): 53.5%
Paw withdrawal latency (Mus musculus [3]): 15 s
inhibition zone (IZ) (Streptococcus pyogenes [7]): 10 mm
MIC (Streptococcus pyogenes [8]): 125 µg/mL (≈ 304 µM)
inhibition zone (IZ) (Streptococcus pyogenes [9]): 9 mm

Oc1ccc(-c2ccc(F)cc2F)cc1-c1nnc(Nc2ccccc2)o1
inhibition in vivo at 50 mg/kg (Mus musculus [2]): 39.5%
Paw withdrawal latency (Mus musculus [3]): 12 s

Cn1c(-c2cc(-c3ccc(F)cc3F)ccc2O)n[nH]c1=S
inhibition zone (IZ) (Proteus vulgaris [1]): 8 mm
inhibition in vivo at 50 mg/kg (Mus musculus [2]): 56.9%
Paw withdrawal latency (Mus musculus [3]): 16.4 s
inhibition zone (IZ) (Proteus vulgaris [6]): 10 mm

CCNc1nnc(-c2cc(-c3ccc(F)cc3F)ccc2O)o1
inhibition in vivo at 50 mg/kg (Mus musculus [2]): 36.8%
Paw withdrawal latency (Mus musculus [3]): 11 s

Oc1ccc(-c2ccc(F)cc2F)cc1-c1n[nH]c(=S)n1-c1ccccc1
inhibition in vivo at 50 mg/kg (Mus musculus [2]): 36.3%
Paw withdrawal latency (Mus musculus [3]): 16 s
Activity (Human alphaherpesvirus 1 [18]): Active

Cc1ccc(-n2c(-c3cc(-c4ccc(F)cc4F)ccc3O)n[nH]c2=S)cc1
inhibition in vivo at 50 mg/kg (Mus musculus [2]): 51.6%
Paw withdrawal latency (Mus musculus [3]): 14.2 s

CNc1nnc(-c2cc(-c3ccc(F)cc3F)ccc2O)s1
inhibition in vivo at 50 mg/kg (Mus musculus [2]): 45.4%
Paw withdrawal latency (Mus musculus [3]): 13.5 s
Activity (Sindbis virus [19]): Active
Activity (Human alphaherpesvirus 1 [20]): Active
Activity (Coxsackievirus B4): Active
Activity (Sindbis virus [21]): Active
Activity (Punta Toro virus): Active
Activity (Human alphaherpesvirus 1 [18]): Active

O=C(O)c1cc(-c2ccc(F)cc2F)ccc1O [DIFLUNISAL]
inhibition in vivo at 50 mg/kg (Mus musculus [2]): 24.2%
Paw withdrawal latency (Mus musculus [3]): 19.1 s

C=CCNc1nnc(-c2cc(-c3ccc(F)cc3F)ccc2O)s1
inhibition in vivo at 50 mg/kg (Mus musculus [2]): 57.2%
Paw withdrawal latency (Mus musculus [3]): 13.9 s
Activity (Human alphaherpesvirus 1 [20]): Active
Activity (Coxsackievirus B4): Active
Activity (Sindbis virus [21]): Active
Activity (Punta Toro virus): Active
Activity (Human alphaherpesvirus 1 [18]): Active

Cc1ccc(Nc2nnc(-c3cc(-c4ccc(F)cc4F)ccc3O)o2)cc1
inhibition in vivo at 50 mg/kg (Mus musculus [2]): 33.8%
Paw withdrawal latency (Mus musculus [3]): 11.1 s

C=CCNc1nnc(-c2cc(-c3ccc(F)cc3F)ccc2O)o1
inhibition in vivo at 50 mg/kg (Mus musculus [2]): 36.6%
Paw withdrawal latency (Mus musculus [3]): 9.8 s
Activity (Human alphaherpesvirus 2): Active

Oc1ccc(-c2ccc(F)cc2F)cc1-c1n[nH]c(=S)n1C1CCCCC1
inhibition zone (IZ) (Proteus vulgaris [1]): 12 mm
inhibition in vivo at 50 mg/kg (Mus musculus [2]): 64.4%
Paw withdrawal latency (Mus musculus [3]): 13.2 s
inhibition zone (IZ) (Proteus vulgaris [6]): 10 mm
Activity (Sindbis virus [21]): Active

CCN[C@@H]1C[C@H](N)[C@@H](O[C@H]2OC(CN)=CC[C@H]2N)[C@H](O)[C@H]1O[C@H]1OC[C@](C)(O)[C@H](NC)[C@H]1O [NETILMICIN]
MIC (Trichophyton benhamiae [4]): 31.2 µg/mL (≈ 65.7 µM)
MIC (Trichophyton rubrum [22]): 15.6 µg/mL (≈ 32.8 µM)
MIC (Aspergillus flavus [12]): 15.6 µg/mL (≈ 32.8 µM)
MIC (Aspergillus versicolor [13]): 62.5 µg/mL (≈ 131 µM)

Oc1ccc(-c2ccc(F)cc2F)cc1-c1nnc(NC2CCCCC2)s1
inhibition in vivo at 50 mg/kg (Mus musculus [2]): 41.4%
Paw withdrawal latency (Mus musculus [3]): 12.5 s

Oc1ccc(-c2ccc(F)cc2F)cc1-c1nnc(Nc2ccccc2)s1
inhibition zone (IZ) (Proteus vulgaris [1]): 16 mm
inhibition in vivo at 50 mg/kg (Mus musculus [2]): 43%
Paw withdrawal latency (Mus musculus [3]): 16.5 s
inhibition zone (IZ) (Proteus vulgaris [6]): 14 mm
inhibition zone (IZ) (Streptococcus pyogenes [7]): 18 mm
inhibition zone (IZ) (Escherichia coli): 16 mm

CO/N=C(\C(=O)N[C@@H]1C(=O)N2C(C(=O)[O-])=C(C[N+]3(C)CCCC3)CS[C@H]12)c1csc(N)n1 [CEFEPIME]
MIC (Streptococcus pyogenes [8]): 31.2 µg/mL (≈ 65 µM)

CCn1c(-c2cc(-c3ccc(F)cc3F)ccc2O)n[nH]c1=S
inhibition zone (IZ) (Proteus vulgaris [1]): 9 mm
inhibition in vivo at 50 mg/kg (Mus musculus [2]): 46.2%
Paw withdrawal latency (Mus musculus [3]): 17.1 s
inhibition zone (IZ) (Trichophyton rubrum [23]): 16 mm
inhibition zone (IZ) (Proteus vulgaris [6]): 9 mm
Activity (Coxsackievirus B4): Active
inhibition zone (IZ) (Aspergillus versicolor [10]): 14 mm
MIC (Trichophyton rubrum [22]): 15.2 µg/mL (≈ 45.7 µM)
inhibition zone (IZ) (Aspergillus flavus [11]): 16 mm
MIC (Aspergillus flavus [12]): 31.2 µg/mL (≈ 93.7 µM)
MIC (Aspergillus versicolor [13]): 31.2 µg/mL (≈ 93.7 µM)

CCNc1nnc(-c2cc(-c3ccc(F)cc3F)ccc2O)s1
inhibition in vivo at 50 mg/kg (Mus musculus [2]): 50.2%
Paw withdrawal latency (Mus musculus [3]): 13.5 s

COc1ccc(Nc2nnc(-c3cc(-c4ccc(F)cc4F)ccc3O)o2)cc1
inhibition in vivo at 50 mg/kg (Mus musculus [2]): 35.3%
Paw withdrawal latency (Mus musculus [3]): 12 s

CNc1nnc(-c2cc(-c3ccc(F)cc3F)ccc2O)o1
inhibition in vivo at 50 mg/kg (Mus musculus [2]): 41.4%
Paw withdrawal latency (Mus musculus [3]): 10.9 s

COc1ccc(Nc2nnc(-c3cc(-c4ccc(F)cc4F)ccc3O)s2)cc1
inhibition in vivo at 50 mg/kg (Mus musculus [2]): 55.3%
Paw withdrawal latency (Mus musculus [3]): 19.2 s

Oc1ccc(-c2ccc(F)cc2F)cc1-c1nnc(NC2CCCCC2)o1
inhibition in vivo at 50 mg/kg (Mus musculus [2]): 23.8%
Paw withdrawal latency (Mus musculus [3]): 12 s
